Experimental data as given in ChEMBL document CHEMBL5532695, “4-Trifluoromethyl bithiazoles as broad-spectrum antimicrobial agents for virus-related bacterial infections or co-infections” (RSC Med Chem, 2024).

Assays:
Streptococcus pyogenes [1] = experiment: Antibacterial activity against Streptococcus pyogenes ATCC 12344 assessed as reduction in microbial growth measured after 18 hrs by CLSI based broth microdilution method; assay type: functional
Procedure, shortened: (§1)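 MIC by CLSI broth microdilution in Mueller–Hinton medium, triplicate. Inoculum 5 × 10^4 CFU per well. Compounds taken up in DMSO (50 mg mL−1 stock) and diluted in medium. Read after 18 h at 35 ± 2 °C.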

Staphylococcus aureus [2] = experiment: Antibacterial activity against Staphylococcus aureus ATCC 25923 assessed as reduction in microbial growth measured after 18 hrs by CLSI based broth microdilution method; assay type: functional; procedure, shortened: as §1
Klebsiella pneumoniae = experiment: Synergistic antibacterial activity against Klebsiella pneumoniae ATCC 13833 incubated for 18 to 24 hrs in presence of colistin by broth microdilution method; assay type: functional; settings: time 18-24 hrs
Staphylococcus warneri [3] = experiment: Bactericidal activity against oxacillin-resistant Staphylococcus warneri SI-5/2011 assessed as reduction in microbial growth measured after 18 hrs by CLSI based broth microdilution method; assay type: functional
Acinetobacter baumannii = experiment: Synergistic antibacterial activity against Acinetobacter baumannii ATCC 17978 incubated for 18 to 24 hrs in presence of colistin by broth microdilution method; assay type: functional; settings: time 18-24 hrs
Enterococcus faecalis [4] = experiment: Bactericidal activity against Enterococcus faecalis ATCC 29212 assessed as reduction in microbial growth measured after 18 hrs by CLSI based broth microdilution method; assay type: functional
Procedure, shortened: (§2)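 MBC by CLSI broth microdilution in Mueller–Hinton medium, triplicate. Inoculum 5 × 10^4 CFU per well. Read after 18 h at 35 ± 2 °C.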

Enterococcus faecium [5] = experiment: Antibacterial activity against Vancomycin resistant Enterococcus faecium SI-3856B assessed as reduction in microbial growth measured after 18 hrs by CLSI based broth microdilution method; assay type: functional
Procedure, shortened: (§3)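 Gram-positive clinical isolates; compounds dissolved in DMSO (50 mg mL−1 stock) and diluted in medium; MIC by CLSI broth microdilution in Mueller–Hinton medium, inoculum 5 × 10^4 CFU per well, read after 18 h at 35 ± 2 °C; triplicate.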

Escherichia coli = experiment: Synergistic antibacterial activity against Escherichia coli CCUGT incubated for 18 to 24 hrs in presence of colistin by broth microdilution method; assay type: functional; settings: time 18-24 hrs
[6] = system: Staphylococcus haemolyticus; experiment: Antibacterial activity against oxacillin-resistant Staphylococcus haemolyticus SI-6/2011 assessed as reduction in microbial growth measured after 18 hrs by CLSI based broth microdilution method; assay type: functional; procedure, shortened: as §3
Staphylococcus aureus [7] = experiment: Bactericidal activity against methicillin-resistant Staphylococcus aureus ATCC 43300 assessed as reduction in microbial growth measured after 18 hrs by CLSI based broth microdilution method; assay type: functional
Enterococcus faecium [8] = experiment: Bactericidal activity against Vancomycin resistant Enterococcus faecium SI-1831 assessed as reduction in microbial growth measured after 18 hrs by CLSI based broth microdilution method; assay type: functional
[9] = system: Staphylococcus epidermidis; experiment: Bactericidal activity against linezolid-resistant Staphylococcus epidermidis SI-1266 assessed as reduction in microbial growth measured after 18 hrs by CLSI based broth microdilution method; assay type: functional
Zika virus = settings: vero e6
[10] = Cytotoxicity against human HeLa cells assessed as reduction in cell viability by MTT assay; assay type: toxicity, cell-based
Procedure, shortened: (§4)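 MTT viability on HeLa or VeroE6 cells, run in parallel with the antiviral assays. CC50 from variable-slope sigmoidal dose–response regression.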

Enterococcus faecalis [11] = experiment: Antibacterial activity against Enterococcus faecalis ATCC 29212 assessed as reduction in microbial growth measured after 18 hrs by CLSI based broth microdilution method; assay type: functional; procedure, shortened: as §1
Staphylococcus aureus [12] = experiment: Antibacterial activity against methicillin-resistant Staphylococcus aureus ATCC 43300 assessed as reduction in microbial growth measured after 18 hrs by CLSI based broth microdilution method; assay type: functional; procedure, shortened: as §3
[13] = Cytotoxicity against african green monkey Vero E6 cells assessed as reduction in cell viability by MTT assay; assay type: toxicity, cell-based; settings: chlorocebus sabaeus, Vero E6 cells (Vero C1008); procedure, shortened: as §4
Enterococcus faecium [14] = experiment: Bactericidal activity against Vancomycin resistant Enterococcus faecium SI-3856B assessed as reduction in microbial growth measured after 18 hrs by CLSI based broth microdilution method; assay type: functional
Pseudomonas aeruginosa = experiment: Synergistic antibacterial activity against Pseudomonas aeruginosa ATCC 27853 incubated for 18 to 24 hrs in presence of colistin by broth microdilution method; assay type: functional; settings: time 18-24 hrs
Bacillus subtilis [15] = experiment: Antibacterial activity against Bacillus subtilis ATCC 6633 assessed as reduction in microbial growth measured after 18 hrs by CLSI based broth microdilution method; assay type: functional; procedure, shortened: as §1
Enterococcus faecium [16] = experiment: Antibacterial activity against Vancomycin/teicoplanin resistant Enterococcus faecium SI-759 assessed as reduction in microbial growth measured after 18 hrs by CLSI based broth microdilution method; assay type: functional; procedure, shortened: as §3
Enterococcus faecium [17] = experiment: Antibacterial activity against Vancomycin resistant Enterococcus faecium SI-1831 assessed as reduction in microbial growth measured after 18 hrs by CLSI based broth microdilution method; assay type: functional; procedure, shortened: as §3
Staphylococcus warneri [18] = experiment: Antibacterial activity against oxacillin-resistant Staphylococcus warneri SI-5/2011 assessed as reduction in microbial growth measured after 18 hrs by CLSI based broth microdilution method; assay type: functional; procedure, shortened: as §3
Enterococcus faecium [19] = experiment: Bactericidal activity against Vancomycin/teicoplanin resistant Enterococcus faecium SI-759 assessed as reduction in microbial growth measured after 18 hrs by CLSI based broth microdilution method; assay type: functional
Bacillus subtilis [20] = experiment: Bactericidal activity against Bacillus subtilis ATCC 6633 assessed as reduction in microbial growth measured after 18 hrs by CLSI based broth microdilution method; assay type: functional; procedure, shortened: as §2
[21] = system: Staphylococcus haemolyticus; experiment: Bactericidal activity against oxacillin-resistant Staphylococcus haemolyticus SI-6/2011 assessed as reduction in microbial growth measured after 18 hrs by CLSI based broth microdilution method; assay type: functional
enterovirus D68 = settings: hela
[22] = system: Staphylococcus epidermidis; experiment: Antibacterial activity against linezolid-resistant Staphylococcus epidermidis SI-1266 assessed as reduction in microbial growth measured after 18 hrs by CLSI based broth microdilution method; assay type: functional; procedure, shortened: as §3
rhinovirus A16 = settings: hela
Streptococcus pyogenes [23] = experiment: Bactericidal activity against Streptococcus pyogenes ATCC 12344 assessed as reduction in microbial growth measured after 18 hrs by CLSI based broth microdilution method; assay type: functional; procedure, shortened: as §2
Staphylococcus aureus [24] = experiment: Bactericidal activity against Staphylococcus aureus ATCC 25923 assessed as reduction in microbial growth measured after 18 hrs by CLSI based broth microdilution method; assay type: functional; procedure, shortened: as §2
[25] = biological target: Phosphatidylinositol 4-kinase beta (Homo sapiens, UniProt Q9UBF8); experiment: Inhibition of recombinant full length his tagged PI4KB (unknown origin) incubated for 10 mins in presence of ATP by ADP-glo kinase assay
Phosphatidylinositol 4-kinase beta, sequence (Q9UBF8 whole entry): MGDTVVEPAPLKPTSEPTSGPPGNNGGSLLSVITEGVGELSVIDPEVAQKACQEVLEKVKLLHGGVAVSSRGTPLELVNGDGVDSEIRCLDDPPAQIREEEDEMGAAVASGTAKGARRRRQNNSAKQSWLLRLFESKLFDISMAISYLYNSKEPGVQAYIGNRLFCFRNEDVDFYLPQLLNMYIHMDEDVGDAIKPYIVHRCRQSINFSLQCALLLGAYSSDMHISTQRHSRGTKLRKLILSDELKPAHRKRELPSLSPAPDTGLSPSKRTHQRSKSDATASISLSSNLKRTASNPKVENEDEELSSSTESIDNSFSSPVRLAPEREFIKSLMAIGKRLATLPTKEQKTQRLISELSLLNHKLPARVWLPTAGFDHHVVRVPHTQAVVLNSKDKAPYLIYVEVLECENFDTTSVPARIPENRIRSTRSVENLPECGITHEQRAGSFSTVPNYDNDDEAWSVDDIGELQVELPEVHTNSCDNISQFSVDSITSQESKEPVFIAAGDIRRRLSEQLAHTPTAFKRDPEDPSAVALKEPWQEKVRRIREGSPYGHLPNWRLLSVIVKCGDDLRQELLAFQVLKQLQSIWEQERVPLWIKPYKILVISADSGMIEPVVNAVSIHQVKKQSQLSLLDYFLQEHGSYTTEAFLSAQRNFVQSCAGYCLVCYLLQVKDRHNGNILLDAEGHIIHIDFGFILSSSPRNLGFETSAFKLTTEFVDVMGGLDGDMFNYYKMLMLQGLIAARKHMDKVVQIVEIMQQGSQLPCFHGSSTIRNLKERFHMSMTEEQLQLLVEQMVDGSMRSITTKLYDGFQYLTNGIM

O=C(O)c1cc(Nc2nc(-c3sc(NC(=O)c4ccccc4)nc3C(F)(F)F)cs2)cc(C(F)(F)F)c1
4 µg/mL: MIC (Bacillus subtilis [15])
32 µg/mL: MIC [6] | MBC (Bacillus subtilis [20]) | MIC [22]
>64 µg/mL: MAC (Klebsiella pneumoniae) | MAC (Acinetobacter baumannii) | MAC (Escherichia coli) | MAC (Pseudomonas aeruginosa)
> 50 µM: CC50 [10] | CC50 [13]
2 µg/mL: MIC (Streptococcus pyogenes [1]) | MIC (Enterococcus faecalis [11])
> 64 µg/mL: MBC (Staphylococcus warneri [3]) | MIC (Enterococcus faecium [5]) | MBC (Staphylococcus aureus [7]) | MBC (Enterococcus faecium [8]) | MBC [9] | MIC (Staphylococcus aureus [12]) | MBC (Enterococcus faecium [14]) | MIC (Enterococcus faecium [17]) | MIC (Staphylococcus warneri [18]) | MBC (Enterococcus faecium [19]) | MBC [21]
Not Active: IC50 (Zika virus) | IC50 (enterovirus D68) | IC50 (rhinovirus A16)
> 32 µg/mL: MIC (Staphylococcus aureus [2]) | MBC (Enterococcus faecalis [4]) | MBC (Streptococcus pyogenes [23])
64 µg/mL: MIC (Enterococcus faecium [16])

O=C(Nc1nc(C(F)(F)F)c(-c2csc(Nc3ccc(O)c(C(=O)O)c3)n2)s1)c1ccccc1
> 64 µg/mL: MBC (Staphylococcus aureus [7]) | MBC (Enterococcus faecium [8]) | MBC (Enterococcus faecium [14])
Not Active: IC50 (Zika virus) | IC50 [25] | IC50 (enterovirus D68) | IC50 (rhinovirus A16)
> 32 µg/mL: MBC (Enterococcus faecalis [4]) | MBC (Bacillus subtilis [20])
4 µg/mL: MIC (Streptococcus pyogenes [1])
32 µg/mL: MBC (Staphylococcus aureus [24]) | MIC (Enterococcus faecium [5]) | MIC [6] | MIC (Staphylococcus aureus [12]) | MIC (Enterococcus faecium [17]) | MIC [22] | MBC (Streptococcus pyogenes [23])
> 50 µM: CC50 [10] | CC50 [13]
64 µg/mL: MBC (Staphylococcus warneri [3]) | MBC [9] | MIC (Staphylococcus warneri [18]) | MBC (Enterococcus faecium [19]) | MBC [21]
>64 µg/mL: MAC (Klebsiella pneumoniae) | MAC (Acinetobacter baumannii) | MAC (Escherichia coli) | MAC (Pseudomonas aeruginosa)
16 µg/mL: MIC (Staphylococcus aureus [2]) | MIC (Enterococcus faecalis [11]) | MIC (Bacillus subtilis [15]) | MIC (Enterococcus faecium [16])
